Assay results reported in ChEMBL document CHEMBL2384933, “Vitexin inhibits inflammatory pain in mice by targeting TRPV1, oxidative stress, and cytokines” (J Nat Prod, 2013).
The source made the active and inactive calls.

Tests used:
[1] = test system: Mus musculus; test: Toxicity in Swiss mouse assessed as change in myeloperoxidase activity in stomach at 10 mg/kg, ip for 7 days by spectrophotometric analysis; type: organism-based; parameters: dose 10 mg/kg, route intraperitoneal; conditions: in vivo, 168 h
In short: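 Mice dosed daily ip at 10 mg/kg for 7 days. Stomach homogenized in 50 mM phosphate buffer pH 6.0 with 0.5% HTAB and centrifuged at 16100g. Supernatant mixed with o-dianisidine (0.167 mg/mL) and 0.015% H2O2; read at 450 nm three times within 1 min. Activity expressed as neutrophils ×10⁴/mg tissue against a neutrophil standard curve.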

[2] = test system: Mus musculus; test: Hepatotoxicity in Swiss mouse assessed as change in plasma AST level at 10 mg/kg, ip for 7 days; type: toxicity, organism-based; parameters: dose 10 mg/kg, route intraperitoneal; conditions: in vivo, 168 h
In short: (§1)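 Mice dosed daily ip at 10 mg/kg for 7 days; vehicle was saline or Tris/HCl pH 8.0. Plasma AST and ALT measured with a diagnostic kit.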

[3] = test system: Mus musculus; test: Hepatotoxicity in Swiss mouse assessed as change in plasma ALT level at 10 mg/kg, ip for 7 days; type: toxicity, organism-based; parameters: dose 10 mg/kg, route intraperitoneal; conditions: in vivo, 168 h; in short: as §1
[4] = test system: Mus musculus; test: Neurotoxicity in Swiss mouse assessed as change in motor response at 10 mg/kg, ip after 5.5 hrs by rotarod test (reference value: 180 seconds); type: toxicity, organism-based; parameters: dose 10 mg/kg, route intraperitoneal; conditions: in vivo
In short: (§2)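 Rota-rod with a 2.5 cm bar at 22 rpm. Mice pre-selected 24 h earlier by staying on the bar for two consecutive 180 s periods. Given 10 mg/kg ip (vehicle 2% DMSO in saline) and tested at 1.5, 3.5 and 5.5 h, with a 180 s cutoff. n = 6.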

[5] = test system: Mus musculus; test: Neurotoxicity in Swiss mouse assessed as change in motor response at 10 mg/kg, ip after 3.5 hrs by rotarod test (reference value: 180 seconds); type: toxicity, organism-based; parameters: dose 10 mg/kg, route intraperitoneal; conditions: in vivo; in short: as §2
[6] = test system: Mus musculus; test: Neurotoxicity in Swiss mouse assessed as change in motor response at 10 mg/kg, ip after 1.5 hrs by rotarod test (reference value: 180 seconds); type: toxicity, organism-based; parameters: dose 10 mg/kg, route intraperitoneal; conditions: in vivo; in short: as §2
[7] = test system: Mus musculus; test: Antiinflammatory activity in Swiss mouse assessed as increase in carrageenan-induced IL-10 production 10 mg/kg, ip administered 30 mins prior to carrageenan-challenge measured after 3 hrs by ELISA; type: functional, organism-based; parameters: dose 10 mg/kg
In short: (§3)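 Compound given ip in saline 30 min before intraplantar carrageenan (300 μg/paw). Paw skin taken 3 h later and homogenized in 500 μL buffer with protease inhibitors. TNF-α, IL-1β, IL-6, IL-33 and IL-10 measured by ELISA, reported as pg/100 mg tissue. Saline-injected paws served as controls. Six mice per group; representative of two experiments.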

[8] = test system: Mus musculus; test: Antiinflammatory activity in Swiss mouse assessed as inhibition of carrageenan-induced IL-33 production 10 mg/kg, ip administered 30 mins prior to carrageenan-challenge measured after 3 hrs by ELISA; type: functional, organism-based; parameters: dose 10 mg/kg; conditions: at 10 mg/kg; in short: as §3
[9] = test system: Mus musculus; test: Antiinflammatory activity in Swiss mouse assessed as inhibition of carrageenan-induced IL-6 production 10 mg/kg, ip administered 30 mins prior to carrageenan-challenge measured after 3 hrs by ELISA; type: functional, organism-based; parameters: dose 10 mg/kg; conditions: at 10 mg/kg; in short: as §3
[10] = test system: Mus musculus; test: Antiinflammatory activity in Swiss mouse assessed as inhibition of carrageenan-induced IL-1beta production 10 mg/kg, ip administered 30 mins prior to carrageenan-challenge measured after 3 hrs by ELISA; type: functional, organism-based; parameters: dose 10 mg/kg; conditions: at 10 mg/kg; in short: as §3
[11] = test system: Mus musculus; test: Antiinflammatory activity in Swiss mouse assessed as inhibition of carrageenan-induced TNFalpha production 10 mg/kg, ip administered 30 mins prior to carrageenan-challenge measured after 3 hrs by ELISA; type: functional, organism-based; parameters: dose 10 mg/kg; conditions: at 10 mg/kg; in short: as §3
[12] = test system: Mus musculus; test: Antioxidant activity in Swiss mouse assessed as prevention of carrageenan-induced decrease in 2,2'-Azinobis(3-ethylbenzothiazoline 6-sulfonic acid) scavenging ability at 10 mg/kg, ip administered 30 mins prior to carrageenan-challenge measured after 3 hrs by spectrophotometric analysis; type: functional, organism-based; parameters: dose 10 mg/kg
In short: (§4)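 Given at 10 mg/kg ip 30 min before intraplantar carrageenan; plantar skin taken at 3 h, two mice pooled per sample. Tissue homogenized in 1.15% KCl. FRAP: 37 °C for 30 min, absorbance at 595 nm. ABTS: diluted to A730 0.80 in PBS pH 7.4, read at 730 nm after 6 min. Both expressed as Trolox equivalents/mg tissue (Trolox standard 1.5–30 μmol/L final).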

[13] = test system: Mus musculus; test: Antioxidant activity in Swiss mouse assessed as prevention of carrageenan-induced decrease in ferric-reducing ability potential at 10 mg/kg, ip administered 30 mins prior to carrageenan-challenge measured after 3 hrs by spectrophotometric analysis; type: functional, organism-based; parameters: dose 10 mg/kg; in short: as §4
[14] = test system: Mus musculus; test: Antioxidant activity in Swiss mouse assessed as prevention of carrageenan-induced decrease in GSH levels at 10 mg/kg, ip administered 30 mins prior to carrageenan-challenge measured after 3 hrs by UV-vis spectrophotometric analysis; type: functional, organism-based; parameters: dose 10 mg/kg
In short: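 Given at 10 mg/kg ip 30 min before intraplantar carrageenan (300 μg/paw); plantar skin taken at 3 h, four paws pooled per sample. Tissue homogenized in 0.02 M EDTA with TCA and centrifuged. Supernatant reacted with DTNB in Tris 0.4 M pH 8.9; absorbance read at 412 nm after 5 min. Reported as nmol GSH/mg tissue. Three pools per experiment.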

[15] = test system: Mus musculus; test: Antinociceptive activity in Swiss mouse assessed as inhibition of complete Freund's adjuvant-induced thermal hyperalgesia at 10 mg/kg, ip administered 24 hrs after complete Freund's adjuvant-challenge for seven days by hot plate test; type: functional, organism-based; parameters: dose 10 mg/kg
In short: (§5)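 Treatment at 10 mg/kg ip given daily, starting 24 h after intraplantar CFA (10 μL/paw), for seven days. Electronic pressure-meter (Δ threshold, g) and hot plate (55 °C, 30 s cutoff) read every 24 h over days 1–8. Six mice per group.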

[16] = test system: Mus musculus; test: Antinociceptive activity in Swiss mouse assessed as inhibition of complete Freund's adjuvant-induced mechanical hyperalgesia at 10 mg/kg, ip administered 24 hrs after complete Freund's adjuvant-challenge for seven days by electronic pressure-meter test; type: functional, organism-based; parameters: dose 10 mg/kg; in short: as §5
[17] = test system: Mus musculus; test: Antinociceptive activity in Swiss mouse assessed as inhibition of capsaicin-induced thermal hyperalgesia at 10 mg/kg, ip administered 30 mins prior to capsaicin-challenge measured after 1 to 3 hrs by hot plate test; type: functional, organism-based; parameters: dose 10 mg/kg
In short: (§6)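 Dosed at 10 mg/kg ip 30 min before intraplantar capsaicin (1.6 μg/paw). Mechanical hyperalgesia measured by electronic pressure-meter as Δ withdrawal threshold (g), average of three readings. Thermal hyperalgesia measured as hot-plate latency at 55 °C with a 30 s cutoff. Both read at 1, 3 and 5 h. Six mice per group.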

[18] = test system: Mus musculus; test: Antinociceptive activity in Swiss mouse assessed as inhibition of capsaicin-induced mechanical hyperalgesia at 10 mg/kg, ip administered 30 mins prior to capsaicin-challenge measured after 1 to 5 hrs by electronic pressure-meter test; type: functional, organism-based; parameters: dose 10 mg/kg; in short: as §6

O=c1cc(-c2ccc(O)cc2)oc2c([C@@H]3O[C@H](CO)[C@@H](O)[C@H](O)[C@H]3O)c(O)cc(O)c12 [VITEXIN]
Activity [1]: Non-toxic | Activity [2]: Non-toxic | Activity [3]: Non-toxic | Time [4]: 180 s | Time [5]: 180 s | Time [6]: 180 s | Activity [7]: Active | inhibition [8]: Active | inhibition [9]: Active | inhibition [10]: Active | inhibition [11]: Active | Activity [12]: Active | Activity [13]: Active | Activity [14]: Active | inhibition [15]: Active | inhibition [16]: Active | inhibition [17]: Active | inhibition [18]: Active
